The target of series [1] is T1, Mu-type opioid receptor (Homo sapiens, UniProt P35372). Description: Binding affinity to mu opioid receptor (unknown origin).
For series [2], the target named is Substance-P receptor (Cavia porcellus) (UniProt P30547). Description: Agonist activity at neurokinin-1 receptor in Hartley guniea pig isolated ileum/Longitudinal Muscle with Myenteric Plexus assessed as inhibition of electrically-stimulated muscle contraction at 30 nM. The class given is tissue-based.
Series [3] is filed under the species Homo sapiens. Nature of the series: Selectivity ratio of Ki for mu opioid receptor (unknown origin) to Ki for delta opioid receptor (unknown origin).
Series [4] has as its target T1, Mu-type opioid receptor. Nature of the series: Agonist activity at mu opioid receptor (unknown origin) expressed in HEK293 cells assessed as inhibition of forskolin-induced cAMP accumulation by bioluminescent assay. The class given is functional, cell-based.
Series [5] has as its target T2, Delta-type opioid receptor (Homo sapiens, UniProt P41143). Nature of the series: Agonist activity at delta receptor (unknown origin) expressed in HEK293 cells assessed as inhibition of forskolin-induced cAMP accumulation by bioluminescent assay. In kind it is functional, cell-based.
Series [6] addresses T2, Delta-type opioid receptor. Nature of the series: Binding affinity to delta opioid receptor (unknown origin).
Series [7] can be described thus: Half-life in rat plasma at 50 ug/ml by RP-HPLC assay. The class given is ADME, cell-free. The essentials: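 50 mg/mL DMSO stock diluted 1000-fold into rat plasma (final 50 μg/mL), 37 °C. Aliquots at 0.5–8 h quenched with acetonitrile, centrifuged; parent remaining by RP-HPLC C18. Two independent runs, each in duplicate; half-life from mean of the two.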
The target of series [8] is Delta-type opioid receptor (Mus musculus, UniProt P32300). Description: Agonist activity at delta opioid receptor in ICR mouse isolated vas deferens assessed as inhibition of electrically-stimulated muscle contraction. In kind it is tissue-based.
Series [9] is described as follows: Metabolic stability in rat plasma assessed as compound remaining at 50 ug/ml […] by RP-HPLC assay. The class given is ADME, cell-free. As to conditions: read-out: Stability.
The target of series [10] is Substance-P receptor (Cavia porcellus) (UniProt P30547). Description: Agonist activity at neurokinin-1 receptor in Hartley guniea pig isolated ileum/Longitudinal Muscle with Myenteric Plexus assessed as inhibition of electrically-stimulated muscle contraction at 100 nM. In kind it is tissue-based.
The target of a further series is Substance-P receptor (Rattus norvegicus, UniProt P14600). Nature of the series: Displacement of [3H]SP from rat neurokinin-1 receptor expressed in CHO cells incubated for 20 mins by liquid scintillation counting. In kind it is cell-based. Summed up:
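CHO membranes with human or rat NK1: six compound concentrations in duplicate with 20 μg membrane and 0.5 nM [3H]SP in 50 mM Tris pH 7.4, 5 mM MgCl2 plus peptidase inhibitors; 25 °C, 20 min. Nonspecific binding with 10 μM SP. GF/B filtration (PEI-soaked), scintillation counting.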
(Loss of bound radioactivity is the signal in a displacement assay; it reports binding, not function.)

The species named for another series is Rattus norvegicus. Description: Neurotoxicity in Sprague-Dawley rat assessed as motor impairment at 10 ug/5 ul, it by rotarod test. The class given is toxicity, organism-based. The note with it: in vivo, icv_or_intrathecal. Summed up:
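Intrathecal catheterized Sprague–Dawley rats given 10 μg in 5 μL; motor function assessed by rotarod.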
Background: Falling from the rotarod earlier than controls is read as motor impairment.

Series [11] can be described thus: Selectivity ratio of IC50 for mu opioid receptor in Hartley guniea pig isolated ileum to IC50 for delta opioid receptor in ICR mouse isolated vas deferens. The class given is tissue-based.
For series [12], the target named is Substance-P receptor (Cavia porcellus) (UniProt P30547). Description: Agonist activity at neurokinin-1 receptor in Hartley guniea pig isolated ileum/Longitudinal Muscle with Myenteric Plexus assessed as inhibition of electrically-stimulated muscle contraction at 300 nM. The class given is tissue-based.
For series [13] the target is unchanged. Description: Antagonist activity at neurokinin-1 receptor in Hartley guniea pig isolated ileum/Longitudinal Muscle with Myenteric Plexus assessed as inhibition of electrically-stimulated muscle contraction. The class given is tissue-based.
For series [14], the species on record is Homo sapiens. Description: Selectivity ratio of IC50 for mu opioid receptor (unknown origin) to IC50 for delta opioid receptor (unknown origin).
Series [15] addresses Substance-P receptor (Homo sapiens) (UniProt P25103). Nature of the series: Antagonist activity at neurokinin-1 receptor (unknown origin) expressed in CHO cells assessed as inhibition of substance-P induced calcium flux by bioluminescent assay. The class given is functional, cell-based.
The target in series [16] is Substance-P receptor (Cavia porcellus) (UniProt P30547). Description: Agonist activity at neurokinin-1 receptor in Hartley guniea pig isolated ileum assessed as inhibition of electrically-stimulated muscle contraction at 1 uM. In kind it is tissue-based. Also on record: scale not given: the % may be the effect or the level left.
Series [17] deals with Mu-type opioid receptor (Cavia porcellus, UniProt P97266). Nature of the series: Agonist activity at mu opioid receptor in Hartley guniea pig isolated ileum assessed as inhibition of electrically-stimulated muscle contraction. The class given is tissue-based.

SMILES strings stand for the structures. Activity calls are given as the source filed them. The calls are words filed in the database; no cut-off is given here.

T1 sequence (P35372 whole entry): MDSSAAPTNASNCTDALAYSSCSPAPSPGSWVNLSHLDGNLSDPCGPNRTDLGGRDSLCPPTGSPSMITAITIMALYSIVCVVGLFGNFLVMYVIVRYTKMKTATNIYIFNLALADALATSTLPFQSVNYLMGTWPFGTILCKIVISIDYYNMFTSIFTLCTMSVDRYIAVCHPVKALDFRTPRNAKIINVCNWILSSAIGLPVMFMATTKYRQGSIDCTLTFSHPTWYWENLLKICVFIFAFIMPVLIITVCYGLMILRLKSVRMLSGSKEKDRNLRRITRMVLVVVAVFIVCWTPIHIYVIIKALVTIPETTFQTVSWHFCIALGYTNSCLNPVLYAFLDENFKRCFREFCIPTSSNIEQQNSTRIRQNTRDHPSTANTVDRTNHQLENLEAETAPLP
Chain of Substance-P receptor (Cavia porcellus) (P30547 whole entry): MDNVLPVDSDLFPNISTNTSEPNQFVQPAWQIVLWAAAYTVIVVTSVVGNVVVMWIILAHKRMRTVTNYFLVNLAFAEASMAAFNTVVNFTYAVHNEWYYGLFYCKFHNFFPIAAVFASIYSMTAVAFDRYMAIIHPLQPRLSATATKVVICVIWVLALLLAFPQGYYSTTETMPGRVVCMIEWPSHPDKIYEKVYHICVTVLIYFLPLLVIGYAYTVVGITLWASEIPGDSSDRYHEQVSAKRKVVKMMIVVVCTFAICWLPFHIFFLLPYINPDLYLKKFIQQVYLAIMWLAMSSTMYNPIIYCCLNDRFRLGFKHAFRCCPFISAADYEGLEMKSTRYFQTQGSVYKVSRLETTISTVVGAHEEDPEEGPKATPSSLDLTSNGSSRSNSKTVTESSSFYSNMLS
T2 sequence (P41143 whole entry): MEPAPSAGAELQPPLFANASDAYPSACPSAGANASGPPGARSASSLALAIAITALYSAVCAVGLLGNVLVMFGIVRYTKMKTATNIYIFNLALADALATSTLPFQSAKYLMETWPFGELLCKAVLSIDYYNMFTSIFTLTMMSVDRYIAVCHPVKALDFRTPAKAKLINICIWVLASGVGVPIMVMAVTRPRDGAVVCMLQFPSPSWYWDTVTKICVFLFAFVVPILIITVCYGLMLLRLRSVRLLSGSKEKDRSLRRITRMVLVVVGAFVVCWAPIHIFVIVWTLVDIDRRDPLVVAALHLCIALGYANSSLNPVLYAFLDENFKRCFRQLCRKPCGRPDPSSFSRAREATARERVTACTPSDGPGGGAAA
Chain of Substance-P receptor (P14600 whole entry): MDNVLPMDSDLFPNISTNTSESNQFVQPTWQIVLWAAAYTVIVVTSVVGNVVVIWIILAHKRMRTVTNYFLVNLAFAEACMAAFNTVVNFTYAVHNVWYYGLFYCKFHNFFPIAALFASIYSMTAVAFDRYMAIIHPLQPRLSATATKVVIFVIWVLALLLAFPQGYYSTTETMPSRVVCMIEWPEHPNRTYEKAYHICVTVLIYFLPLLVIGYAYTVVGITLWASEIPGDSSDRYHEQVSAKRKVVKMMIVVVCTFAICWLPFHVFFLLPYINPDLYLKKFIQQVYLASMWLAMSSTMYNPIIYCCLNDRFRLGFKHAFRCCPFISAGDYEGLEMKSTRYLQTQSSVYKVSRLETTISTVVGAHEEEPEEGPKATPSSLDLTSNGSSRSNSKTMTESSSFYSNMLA
Chain of Delta-type opioid receptor (Mus musculus, UniProt P32300) (P32300 whole entry): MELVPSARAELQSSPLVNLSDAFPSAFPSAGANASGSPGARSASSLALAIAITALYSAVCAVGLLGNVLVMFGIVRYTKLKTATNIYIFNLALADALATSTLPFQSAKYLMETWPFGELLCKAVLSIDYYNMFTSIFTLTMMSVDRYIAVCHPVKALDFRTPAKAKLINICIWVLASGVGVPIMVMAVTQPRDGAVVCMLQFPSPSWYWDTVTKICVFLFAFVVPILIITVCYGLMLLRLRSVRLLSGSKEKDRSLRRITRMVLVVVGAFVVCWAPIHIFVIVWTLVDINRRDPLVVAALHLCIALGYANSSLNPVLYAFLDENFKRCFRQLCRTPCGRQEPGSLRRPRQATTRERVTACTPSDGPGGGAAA
Chain of Mu-type opioid receptor (Cavia porcellus, UniProt P97266) (P97266 whole entry): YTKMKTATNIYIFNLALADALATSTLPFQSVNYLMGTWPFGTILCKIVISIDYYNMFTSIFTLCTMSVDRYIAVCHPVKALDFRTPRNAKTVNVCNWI
Chain of Substance-P receptor (Homo sapiens) (P25103 whole entry): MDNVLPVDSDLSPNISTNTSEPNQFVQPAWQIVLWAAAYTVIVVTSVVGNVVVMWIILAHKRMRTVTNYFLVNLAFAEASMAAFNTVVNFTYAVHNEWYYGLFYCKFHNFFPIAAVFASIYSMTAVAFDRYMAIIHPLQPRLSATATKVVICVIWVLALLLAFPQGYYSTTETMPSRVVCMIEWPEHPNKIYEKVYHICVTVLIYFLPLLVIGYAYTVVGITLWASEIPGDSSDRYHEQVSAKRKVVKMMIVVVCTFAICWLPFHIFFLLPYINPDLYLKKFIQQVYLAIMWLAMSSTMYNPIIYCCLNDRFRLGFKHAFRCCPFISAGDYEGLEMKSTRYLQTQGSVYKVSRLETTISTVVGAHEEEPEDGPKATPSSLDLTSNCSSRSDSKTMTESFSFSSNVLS

As usually defined, the IC50 is the midpoint of a concentration-inhibition curve. For `Cc1cc(O)cc(C)c1C[C@H](N)C(=O)N[C@H](C)C(=O)NCC(=O)N[C@@H](Cc1ccc(Br)cc1)C(=O)N1CCC[C@H]1C(=O)N[C@@H](CC(C)C)C(=O)N[C@@H](Cc1c[nH]c2ccccc12)C(=O)NCc1cc(C(F)(F)F)cc(C(F)(F)F)c1`, the IC50 at Mu-type opioid receptor [1] was 11 nM.
Same read-out and setting: as for `Cc1cc(O)cc(C)c1C[C@H](N)C(=O)N[C@H](C)C(=O)NCC(=O)N[C@@H](Cc1ccc(Cl)cc1)C(=O)N1CCC[C@H]1C(=O)N[C@@H](CC(C)C)C(=O)N[C@@H](Cc1c[nH]c2ccccc12)C(=O)NCc1cc(C(F)(F)F)cc(C(F)(F)F)c1`, the figure is 4.68 nM.
In the case of `Cc1cc(O)cc(C)c1C[C@H](N)C(=O)N[C@@H](C)C(=O)NCC(=O)N[C@@H](Cc1ccc(F)cc1)C(=O)N1CCC[C@H]1C(=O)N[C@@H](CC(C)C)C(=O)N[C@@H](Cc1c[nH]c2ccccc12)C(=O)NCc1cc(C(F)(F)F)cc(C(F)(F)F)c1`, in [2], the outcome was inactive. Moreover, the Ratio Ki in the series filed under Homo sapiens [3] came out at 1.
Regarding `Cc1cc(O)cc(C)c1C[C@H](N)C(=O)N[C@@H](C)C(=O)NCC(=O)N(C)[C@@H](Cc1ccccc1)C(=O)N1CCC[C@H]1C(=O)N[C@@H](CC(C)C)C(=O)N[C@@H](Cc1c[nH]c2ccccc12)C(=O)NCc1cc(C(F)(F)F)cc(C(F)(F)F)c1`, the result in series [2] was inactive.
For orientation: half-life means the time in which the quantity being followed falls by half. For `Cc1cc(O)cc(C)c1C[C@H](N)C(=O)N[C@H](C)C(=O)NCC(=O)N[C@@H](Cc1ccc(F)cc1)C(=O)N1CCC[C@H]1C(=O)N[C@@H](CC(C)C)C(=O)N[C@@H](Cc1c[nH]c2ccccc12)C(=O)NCc1cc(C(F)(F)F)cc(C(F)(F)F)c1`, the concentration for half-maximal inhibition (IC50) is 1.91 nM on Mu-type opioid receptor [1]; 59 nM at Mu-type opioid receptor [4]; 21 nM in series [5]; 66.1 nM in series [6]; 2 nM in series [8]. The half-life at 50 ug/ml in series [7] was more than 720 min. Also, the remaining at 50 ug/ml in [9] came out at 100%.
For `CC(C)C[C@H](NC(=O)[C@@H]1CCCN1C(=O)[C@H](Cc1ccc(F)cc1)NC(=O)CNC(=O)[C@H](C)NC(=O)[C@@H](N)Cc1ccc(O)cc1)C(=O)N[C@@H](Cc1c[nH]c2ccccc12)C(=O)NCc1cc(C(F)(F)F)cc(C(F)(F)F)c1`, in series [2], the result was inactive.
`Cc1cc(O)cc(C)c1C[C@H](N)C(=O)N[C@H](C)C(=O)NCC(=O)N[C@@H](Cc1ccc(I)cc1)C(=O)N1CCC[C@H]1C(=O)N[C@@H](CC(C)C)C(=O)N[C@@H](Cc1c[nH]c2ccccc12)C(=O)NCc1cc(C(F)(F)F)cc(C(F)(F)F)c1`: the IC50 at Mu-type opioid receptor [1] is 13.2 nM.
With `Cc1cc(O)cc(C)c1C[C@H](N)C(=O)N[C@@H](C)C(=O)NCC(=O)N[C@@H](Cc1ccc(Br)cc1)C(=O)N1CCC[C@H]1C(=O)N[C@@H](CC(C)C)C(=O)N[C@@H](Cc1c[nH]c2ccccc12)C(=O)NCc1cc(C(F)(F)F)cc(C(F)(F)F)c1`, in [10], the result was inactive.
What is called Ki is a dissociation constant, usually derived from enzyme kinetics or from competition with a known ligand. On to `CC(C)C[C@H](NC(=O)[C@@H]1CCCN1C(=O)[C@H](Cc1ccc(F)cc1)NC(=O)CNC(=O)[C@@H](C)NC(=O)[C@@H](N)Cc1ccc(O)cc1)C(=O)N[C@@H](Cc1c[nH]c2ccccc12)C(=O)NCc1cc(C(F)(F)F)cc(C(F)(F)F)c1`, for which the inhibition constant (Ki) was determined as 34 nM at Substance-P receptor and 7 nM in series [6]. Besides, the results for the IC50 (at Mu-type opioid receptor [1]; in series [6]) were 8.32 nM and 15.5 nM, respectively. Further, the remaining at 50 ug/ml in [9] was determined as 100%.
Take `Cc1cc(O)cc(C)c1C[C@H](N)C(=O)N[C@H](C)C(=O)NCC(=O)N(C)[C@@H](Cc1ccccc1)C(=O)N1CCC[C@H]1C(=O)N[C@@H](CC(C)C)C(=O)N[C@@H](Cc1c[nH]c2ccccc12)C(=O)NCc1cc(C(F)(F)F)cc(C(F)(F)F)c1`: the Activity entry in the series filed under Rattus norvegicus is reported as “Toxic”. Moreover, the IC50 is 1.66 nM on Mu-type opioid receptor [1], 39 nM on Mu-type opioid receptor [4] and 30 nM in [5]. Further, the remaining at 50 ug/ml in [9] was determined as 100%.
Consider `Cc1cc(O)cc(C)c1C[C@H](N)C(=O)N[C@@H](C)C(=O)NCC(=O)N(C)[C@@H](Cc1ccc(F)cc1)C(=O)N1CCC[C@H]1C(=O)N[C@@H](CC(C)C)C(=O)N[C@@H](Cc1c[nH]c2ccccc12)C(=O)NCc1cc(C(F)(F)F)cc(C(F)(F)F)c1`, for which the result in [2] was inactive.
Regarding `CC(C)C[C@H](NC(=O)[C@@H]1CCCN1C(=O)[C@H](Cc1ccccc1)N(C)C(=O)CNC(=O)[C@H](C)NC(=O)[C@@H](N)Cc1ccc(O)cc1)C(=O)N[C@@H](Cc1c[nH]c2ccccc12)C(=O)NCc1cc(C(F)(F)F)cc(C(F)(F)F)c1`, in series [11], the Ratio IC50 was determined as 2. Moreover, the result in series [10] was inactive.
In the case of `Cc1cc(O)cc(C)c1C[C@H](N)C(=O)N[C@H](C)C(=O)NCC(=O)N(C)[C@@H](Cc1ccc(F)cc1)C(=O)N1CCC[C@H]1C(=O)N[C@@H](CC(C)C)C(=O)N[C@@H](Cc1c[nH]c2ccccc12)C(=O)NCc1cc(C(F)(F)F)cc(C(F)(F)F)c1`, the half-inhibitory concentration (IC50) at Mu-type opioid receptor [1] was 2.82 nM.
As to `Cc1cc(O)cc(C)c1C[C@H](N)C(=O)N[C@@H](C)C(=O)NCC(=O)N[C@@H](Cc1ccc(Cl)cc1)C(=O)N1CCC[C@H]1C(=O)N[C@@H](CC(C)C)C(=O)N[C@@H](Cc1c[nH]c2ccccc12)C(=O)NCc1cc(C(F)(F)F)cc(C(F)(F)F)c1`, the result in series [12] was inactive. Moreover, the Ratio IC50 in series [11] came to 7. In addition, the Ratio Ki in the series listed under Homo sapiens [3] is 1.
Take `CC(C)C[C@H](NC(=O)[C@@H]1CCCN1C(=O)[C@H](Cc1ccccc1)NC(=O)CNC(=O)[C@@H](C)NC(=O)[C@@H](N)Cc1ccc(O)cc1)C(=O)N[C@@H](Cc1c[nH]c2ccccc12)C(=O)NCc1cc(C(F)(F)F)cc(C(F)(F)F)c1`: on Mu-type opioid receptor [1], the IC50 is 20 nM and the Ki is 9.5 nM.
For the molecule `Cc1cc(O)cc(C)c1C[C@H](N)C(=O)N[C@@H](C)C(=O)NCC(=O)N[C@@H](Cc1ccccc1)C(=O)N1CCC[C@H]1C(=O)N[C@@H](CC(C)C)C(=O)N[C@@H](Cc1c[nH]c2ccccc12)C(=O)NCc1cc(C(F)(F)F)cc(C(F)(F)F)c1`, the Ke in [13] amounted to 25 nM; in [15], 11 nM. The Ratio IC50 in the series listed under Homo sapiens [14] is 6; in [11], 26. Moreover, in series [10], the result was inactive. In the series listed under Homo sapiens [3], the Ratio Ki stood at 3.
Consider `CC(C)C[C@H](NC(=O)[C@@H]1CCCN1C(=O)[C@H](Cc1ccccc1)N(C)C(=O)CNC(=O)[C@@H](C)NC(=O)[C@@H](N)Cc1ccc(O)cc1)C(=O)N[C@@H](Cc1c[nH]c2ccccc12)C(=O)NCc1cc(C(F)(F)F)cc(C(F)(F)F)c1`, for which the IC50 at Mu-type opioid receptor [1] was 89.1 nM.
As to `Cc1cc(O)cc(C)c1C[C@H](N)C(=O)N[C@@H](C)C(=O)NCC(=O)N[C@@H](Cc1ccc(I)cc1)C(=O)N1CCC[C@H]1C(=O)N[C@@H](CC(C)C)C(=O)N[C@@H](Cc1c[nH]c2ccccc12)C(=O)NCc1cc(C(F)(F)F)cc(C(F)(F)F)c1`, the outcome in [12] was inactive. For the same molecule, the Activity in series [16] amounted to 41%.
As to `Cc1cc(O)cc(C)c1C[C@H](N)C(=O)N[C@H](C)C(=O)NCC(=O)N[C@@H](Cc1ccccc1)C(=O)N1CCC[C@H]1C(=O)N[C@@H](CC(C)C)C(=O)N[C@@H](Cc1c[nH]c2ccccc12)C(=O)NCc1cc(C(F)(F)F)cc(C(F)(F)F)c1`, the Ki was 27 nM on Substance-P receptor (cho) and 3 nM on Mu-type opioid receptor [1]. The concentration for half-maximal inhibition (IC50) on Mu-type opioid receptor [1] was 2.34 nM; on Mu-type opioid receptor [4] (hek293), 46 nM; in [5] (hek293), 7.2 nM; on Mu-type opioid receptor [17], 81 nM.

The values above are taken from ChEMBL document CHEMBL3734657, “Discovery of Novel Multifunctional Ligands with μ/δ Opioid Agonist/Neurokinin-1 (NK1) Antagonist Activities for the Treatment of Pain” (J Med Chem, 2015).
